# In ChEMBL document CHEMBL4354843, “Structure-Based Design of a Potent and Selective Covalent Inhibitor for SRC Kinase That Targets a P-Loop Cysteine” (J Med Chem, 2020):
# How the values were obtained:
# [1] = target: Activin receptor type-1-like (Homo sapiens) (UniProt P37023); experiment: Binding affinity to wild-type human ACVRL1 (L164 to Q503 residues) expressed in bacterial expression system assessed as residual binding level at 1 uM by Kinomescan method relative to control
# Outline: (§1)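 Active-site-directed KinomeScan competition binding panel covering 468 kinases, compound tested at 1 μM. Each readout is the kinase signal remaining with compound, expressed as a percentage of the DMSO control. […]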
# [2] = test system: ALK tyrosine kinase receptor (Homo sapiens), Q9UM73 [C1156Y]; experiment: Binding affinity to wild-type human partial length ALK C1156Y mutant (I1088 to E1409 residues) expressed in mammalian expression system assessed as residual binding level at 1 uM by Kinomescan method relative to control
# [3] = target: Serine/threonine-protein kinase B-raf (Homo sapiens) (UniProt P15056); experiment: Binding affinity to wild-type human partial length BRAF (S429 to E741 residues) expressed in mammalian expression system assessed as residual binding level at 1 uM by Kinomescan method relative to control
# [4] = target: Ephrin type-A receptor 2 (Homo sapiens) (UniProt P29317); experiment: Binding affinity to wild-type human partial length EPHA2 (T593 to V891 residues) expressed in bacterial expression system assessed as residual binding level at 1 uM by Kinomescan method relative to control
# [5] = target: Mitogen-activated protein kinase 7 (Homo sapiens) (UniProt Q13164); experiment: Binding affinity to wild-type human partial length ERK5 (M1 to A409 residues) expressed in bacterial expression system assessed as residual binding level at 1 uM by Kinomescan method relative to control
# [6] = target: Fibroblast growth factor receptor 2 (Homo sapiens) (UniProt P21802); experiment: Binding affinity to wild-type human partial length FGFR2 (D457 to E769 residues) expressed in bacterial expression system assessed as residual binding level at 1 uM by Kinomescan method relative to control
# Sequence of Fibroblast growth factor receptor 2 (Homo sapiens) (P21802 22-821 limits assumed): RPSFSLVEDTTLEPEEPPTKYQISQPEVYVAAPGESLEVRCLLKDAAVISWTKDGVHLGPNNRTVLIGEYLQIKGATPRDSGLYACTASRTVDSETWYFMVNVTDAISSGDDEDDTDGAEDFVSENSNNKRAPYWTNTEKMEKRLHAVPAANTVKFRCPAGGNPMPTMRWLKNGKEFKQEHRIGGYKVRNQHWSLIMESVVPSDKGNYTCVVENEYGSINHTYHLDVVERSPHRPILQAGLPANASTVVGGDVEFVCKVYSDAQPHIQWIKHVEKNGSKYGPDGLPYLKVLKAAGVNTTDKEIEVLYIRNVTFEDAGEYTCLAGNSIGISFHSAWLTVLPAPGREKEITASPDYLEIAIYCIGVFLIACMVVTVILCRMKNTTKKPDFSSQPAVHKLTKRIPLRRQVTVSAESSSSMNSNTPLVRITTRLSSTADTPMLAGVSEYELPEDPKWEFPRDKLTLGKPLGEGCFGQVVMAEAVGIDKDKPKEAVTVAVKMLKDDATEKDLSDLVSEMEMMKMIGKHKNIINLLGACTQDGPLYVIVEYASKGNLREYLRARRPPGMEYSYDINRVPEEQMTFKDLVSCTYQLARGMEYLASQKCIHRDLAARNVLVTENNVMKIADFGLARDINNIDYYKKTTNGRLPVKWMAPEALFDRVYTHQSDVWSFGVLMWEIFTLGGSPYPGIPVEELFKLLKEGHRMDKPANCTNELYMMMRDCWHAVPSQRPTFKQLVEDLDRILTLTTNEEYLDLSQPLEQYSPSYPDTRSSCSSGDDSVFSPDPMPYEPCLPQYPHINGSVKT
# [7] = test system: Receptor-type tyrosine-protein kinase FLT3 (Homo sapiens), P36888 [UNDEFINED MUTATION]; experiment: Binding affinity to human partial length FLT3 ITD/D835V double mutant expressed in bacterial expression system assessed as residual binding level at 1 uM by Kinomescan method relative to control
# Outline: (§2)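 KinomeScan active site-directed competition binding panel (468 kinases), compound tested at 1 μM. Result expressed as remaining kinase signal versus DMSO control (percent of control).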
# [8] = target: Inhibitor of nuclear factor kappa-B kinase subunit beta (Homo sapiens) (UniProt O14920); experiment: Binding affinity to wild-type human full length IKK-beta (M1 to S756 residues) expressed in mammalian expression system assessed as residual binding level at 1 uM by Kinomescan method relative to control; outline: as §1
# [9] = target: LIM domain kinase 2 (Homo sapiens) (UniProt P53671); experiment: Binding affinity to wild-type human full length LIMK2 (M1 to P638 residues) expressed in bacterial expression system assessed as residual binding level at 1 uM by Kinomescan method relative to control; outline: as §1
# Sequence of LIM domain kinase 2 (Homo sapiens) (P53671 whole entry, looked up, the tested form may be a part): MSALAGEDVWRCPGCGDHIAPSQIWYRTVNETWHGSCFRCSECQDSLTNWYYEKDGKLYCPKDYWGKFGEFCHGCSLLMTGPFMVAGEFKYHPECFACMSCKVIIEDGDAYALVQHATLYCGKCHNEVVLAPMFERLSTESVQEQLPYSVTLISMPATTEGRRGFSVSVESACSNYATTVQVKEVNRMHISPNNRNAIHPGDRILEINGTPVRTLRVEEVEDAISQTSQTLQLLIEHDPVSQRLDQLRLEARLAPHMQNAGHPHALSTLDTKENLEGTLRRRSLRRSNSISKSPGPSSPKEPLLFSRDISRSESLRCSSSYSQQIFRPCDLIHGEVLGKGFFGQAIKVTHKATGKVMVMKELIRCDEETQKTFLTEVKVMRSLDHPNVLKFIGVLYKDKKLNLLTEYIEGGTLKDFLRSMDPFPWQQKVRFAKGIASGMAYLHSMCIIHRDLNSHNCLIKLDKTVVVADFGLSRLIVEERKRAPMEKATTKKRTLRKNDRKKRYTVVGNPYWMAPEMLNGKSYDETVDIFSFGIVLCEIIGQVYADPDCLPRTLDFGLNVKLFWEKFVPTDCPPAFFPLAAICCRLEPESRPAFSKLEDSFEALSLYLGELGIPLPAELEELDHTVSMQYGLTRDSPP
# [10] = test system: Hepatocyte growth factor receptor (Homo sapiens), P08581 [M1250T]; experiment: Binding affinity to human partial length MET M1250T mutant (D1010 to S1367 residues) expressed in bacterial expression system assessed as residual binding level at 1 uM by Kinomescan method relative to control; outline: as §2
# [11] = target: MAP kinase-interacting serine/threonine-protein kinase 1 (Homo sapiens) (UniProt Q9BUB5); experiment: Binding affinity to wild-type human full length MKNK1 (M1 to L424 residues) expressed in mammalian expression system assessed as residual binding level at 1 uM by Kinomescan method relative to control
# Outline: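 Active-site-directed competition binding panel (KinomeScan) covering 468 kinases. Test agent was screened at 1 μM. The read-out is the remaining kinase signal expressed relative to a DMSO control. Scores above 35%, taken as weak binding, were not reported.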
# [12] = target: Cyclin-dependent kinase 18 (Homo sapiens) (UniProt Q07002); experiment: Binding affinity to wild-type human full length PCTK3 (M3 to F474 residues) expressed in bacterial expression system assessed as residual binding level at 1 uM by Kinomescan method relative to control
# Sequence of Cyclin-dependent kinase 18 (Homo sapiens) (Q07002 whole entry, the tested form may be a part): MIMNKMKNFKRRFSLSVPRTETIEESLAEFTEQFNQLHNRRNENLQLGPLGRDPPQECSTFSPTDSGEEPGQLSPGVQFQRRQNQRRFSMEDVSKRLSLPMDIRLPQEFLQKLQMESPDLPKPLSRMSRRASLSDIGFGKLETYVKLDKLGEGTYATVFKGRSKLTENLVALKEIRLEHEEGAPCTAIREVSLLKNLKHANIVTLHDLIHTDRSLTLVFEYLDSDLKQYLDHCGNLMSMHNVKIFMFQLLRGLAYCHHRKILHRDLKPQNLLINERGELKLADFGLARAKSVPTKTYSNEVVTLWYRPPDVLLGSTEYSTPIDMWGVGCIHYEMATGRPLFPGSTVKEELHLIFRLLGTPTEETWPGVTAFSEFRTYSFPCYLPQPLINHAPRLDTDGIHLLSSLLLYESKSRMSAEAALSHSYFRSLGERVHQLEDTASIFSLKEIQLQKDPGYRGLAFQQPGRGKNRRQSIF
# Outline: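 KinomeScan, an active site-directed competition binding panel of 468 kinases. The test compound was at 1 μM. The readout is remaining kinase binding as a percentage of the DMSO control. Scores above 35% were treated as weak binding and not listed.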
# [13] = target: Phosphatidylinositol 4-phosphate 3-kinase C2 domain-containing subunit beta (Homo sapiens) (UniProt O00750); experiment: Binding affinity to wild-type human partial length PIK3C2B (M1 to L1634 residues) expressed in mammalian expression system assessed as residual binding level at 1 uM by Kinomescan method relative to control
# [14] = target: Phosphatidylinositol 4,5-bisphosphate 3-kinase catalytic subunit delta isoform (Homo sapiens) (UniProt O00329); experiment: Binding affinity to wild-type human partial length PIK3CD (R108 to Q1044 residues) expressed in mammalian expression system assessed as residual binding level at 1 uM by Kinomescan method relative to control
# Sequence of Phosphatidylinositol 4,5-bisphosphate 3-kinase catalytic subunit delta isoform (Homo sapiens) (O00329 whole entry, the tested form may be a part, canonical isoform): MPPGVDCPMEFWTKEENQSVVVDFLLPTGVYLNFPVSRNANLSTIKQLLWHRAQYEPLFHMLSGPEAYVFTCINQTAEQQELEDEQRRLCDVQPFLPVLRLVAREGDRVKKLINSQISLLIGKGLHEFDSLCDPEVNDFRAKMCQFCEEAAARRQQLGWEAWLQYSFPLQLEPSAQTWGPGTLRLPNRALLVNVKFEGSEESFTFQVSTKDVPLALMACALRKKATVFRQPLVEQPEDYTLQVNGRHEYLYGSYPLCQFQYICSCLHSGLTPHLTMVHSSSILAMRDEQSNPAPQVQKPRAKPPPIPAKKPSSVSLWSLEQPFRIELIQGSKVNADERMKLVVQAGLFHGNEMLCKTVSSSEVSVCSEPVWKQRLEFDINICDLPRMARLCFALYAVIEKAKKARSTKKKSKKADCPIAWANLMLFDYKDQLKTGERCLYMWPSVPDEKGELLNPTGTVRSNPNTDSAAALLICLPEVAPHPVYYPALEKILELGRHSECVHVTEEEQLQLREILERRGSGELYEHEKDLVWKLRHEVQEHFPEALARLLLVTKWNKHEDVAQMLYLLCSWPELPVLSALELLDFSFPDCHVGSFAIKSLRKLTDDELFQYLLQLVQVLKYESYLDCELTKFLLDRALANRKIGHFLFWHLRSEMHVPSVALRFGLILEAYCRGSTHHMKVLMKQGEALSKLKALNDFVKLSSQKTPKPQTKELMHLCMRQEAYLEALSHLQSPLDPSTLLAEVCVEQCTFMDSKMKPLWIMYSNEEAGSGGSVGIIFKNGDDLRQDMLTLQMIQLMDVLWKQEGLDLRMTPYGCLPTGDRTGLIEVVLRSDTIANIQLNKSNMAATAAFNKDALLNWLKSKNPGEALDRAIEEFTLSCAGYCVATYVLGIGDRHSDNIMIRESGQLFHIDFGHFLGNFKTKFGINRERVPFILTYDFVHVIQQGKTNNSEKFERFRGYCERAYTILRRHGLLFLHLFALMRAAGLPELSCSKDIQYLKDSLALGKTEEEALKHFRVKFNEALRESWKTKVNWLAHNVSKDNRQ
# [15] = target: Serine/threonine-protein kinase PknB (Mycobacterium tuberculosis) (UniProt P9WI81); experiment: Binding affinity to wild-type Mycobacterium tuberculosis partial length PKNB (M1 to G279 residues) expressed in mammalian expression system assessed as residual binding level at 1 uM by Kinomescan method relative to control; outline: as §1
# Sequence of Serine/threonine-protein kinase PknB (Mycobacterium tuberculosis) (P9WI81 whole entry, the tested form may be a part): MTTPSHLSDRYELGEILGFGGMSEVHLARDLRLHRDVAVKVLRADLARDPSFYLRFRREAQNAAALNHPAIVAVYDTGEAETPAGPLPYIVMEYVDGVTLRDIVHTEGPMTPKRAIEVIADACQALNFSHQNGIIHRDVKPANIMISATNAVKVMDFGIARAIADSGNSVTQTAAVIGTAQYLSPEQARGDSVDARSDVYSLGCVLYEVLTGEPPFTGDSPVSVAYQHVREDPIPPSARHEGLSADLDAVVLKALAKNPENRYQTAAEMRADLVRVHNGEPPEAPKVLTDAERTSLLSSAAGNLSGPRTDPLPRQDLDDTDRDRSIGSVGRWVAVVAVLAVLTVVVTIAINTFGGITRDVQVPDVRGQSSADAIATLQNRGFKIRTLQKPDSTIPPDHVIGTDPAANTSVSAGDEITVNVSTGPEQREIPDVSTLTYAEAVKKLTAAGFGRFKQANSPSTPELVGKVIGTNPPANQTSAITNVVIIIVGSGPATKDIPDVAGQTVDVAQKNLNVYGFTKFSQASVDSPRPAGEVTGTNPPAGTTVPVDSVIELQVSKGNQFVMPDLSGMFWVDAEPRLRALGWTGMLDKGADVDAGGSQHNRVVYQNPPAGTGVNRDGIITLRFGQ
# [16] = target: Protein kinase C epsilon type (Homo sapiens) (UniProt Q02156); experiment: Binding affinity to wild-type human partial length PRKCE (A378 to P737 residues) expressed in mammalian expression system assessed as residual binding level at 1 uM by Kinomescan method relative to control
# [17] = target: Protein kinase C eta type (Homo sapiens) (UniProt P24723); experiment: Binding affinity to wild-type human partial length PRKCH (S324 to P683 residues) expressed in bacterial expression system assessed as residual binding level at 1 uM by Kinomescan method relative to control
# [18] = target: Serine/threonine-protein kinase SIK1 (Homo sapiens) (UniProt P57059); experiment: Binding affinity to wild-type human partial length SIK (M1 to Y304 residues) expressed in bacterial expression system assessed as residual binding level at 1 uM by Kinomescan method relative to control
# Sequence of Serine/threonine-protein kinase SIK1 (Homo sapiens) (P57059 whole entry, the tested form may be a part): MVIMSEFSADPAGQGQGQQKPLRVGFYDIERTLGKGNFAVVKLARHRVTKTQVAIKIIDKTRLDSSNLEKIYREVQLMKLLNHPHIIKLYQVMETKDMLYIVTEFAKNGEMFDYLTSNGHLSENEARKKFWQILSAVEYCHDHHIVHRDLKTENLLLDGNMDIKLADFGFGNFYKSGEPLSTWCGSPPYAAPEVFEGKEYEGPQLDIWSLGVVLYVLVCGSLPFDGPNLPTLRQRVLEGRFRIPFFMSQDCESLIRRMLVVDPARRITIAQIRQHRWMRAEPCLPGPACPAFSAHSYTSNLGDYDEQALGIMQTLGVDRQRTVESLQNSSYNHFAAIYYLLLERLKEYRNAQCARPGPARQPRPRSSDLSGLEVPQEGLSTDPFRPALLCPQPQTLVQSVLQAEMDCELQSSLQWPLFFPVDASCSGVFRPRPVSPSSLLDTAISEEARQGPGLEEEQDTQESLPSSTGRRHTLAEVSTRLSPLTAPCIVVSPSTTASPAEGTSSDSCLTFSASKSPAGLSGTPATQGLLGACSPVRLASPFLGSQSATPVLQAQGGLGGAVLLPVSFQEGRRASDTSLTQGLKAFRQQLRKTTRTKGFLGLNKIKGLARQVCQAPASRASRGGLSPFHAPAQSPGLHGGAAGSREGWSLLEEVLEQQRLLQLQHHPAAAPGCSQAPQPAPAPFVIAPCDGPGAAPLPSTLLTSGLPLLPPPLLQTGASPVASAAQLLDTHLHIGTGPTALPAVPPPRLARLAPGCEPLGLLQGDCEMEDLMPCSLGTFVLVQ
# Outline: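 Active site-directed competition binding panel (KinomeScan, 468 kinases). Test compound at 1 μM. Read-out is kinase binding remaining versus DMSO control, expressed as percent of control. Scores above 35% are treated as weak binding.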
# [19] = target: Angiopoietin-1 receptor (Homo sapiens) (UniProt Q02763); experiment: Binding affinity to wild-type human partial length TIE2 (N804 to T1112 residues) expressed in bacterial expression system assessed as residual binding level at 1 uM by Kinomescan method relative to control
# [20] = target: Serine/threonine-protein kinase WNK3 (Homo sapiens) (UniProt Q9BYP7); experiment: Binding affinity to wild-type human partial length WNK3 (M1 to D434 residues) expressed in mammalian expression system assessed as residual binding level at 1 uM by Kinomescan method relative to control
# Sequence of Activin receptor type-1-like (Homo sapiens) (P37023 whole entry, the tested form may be a part): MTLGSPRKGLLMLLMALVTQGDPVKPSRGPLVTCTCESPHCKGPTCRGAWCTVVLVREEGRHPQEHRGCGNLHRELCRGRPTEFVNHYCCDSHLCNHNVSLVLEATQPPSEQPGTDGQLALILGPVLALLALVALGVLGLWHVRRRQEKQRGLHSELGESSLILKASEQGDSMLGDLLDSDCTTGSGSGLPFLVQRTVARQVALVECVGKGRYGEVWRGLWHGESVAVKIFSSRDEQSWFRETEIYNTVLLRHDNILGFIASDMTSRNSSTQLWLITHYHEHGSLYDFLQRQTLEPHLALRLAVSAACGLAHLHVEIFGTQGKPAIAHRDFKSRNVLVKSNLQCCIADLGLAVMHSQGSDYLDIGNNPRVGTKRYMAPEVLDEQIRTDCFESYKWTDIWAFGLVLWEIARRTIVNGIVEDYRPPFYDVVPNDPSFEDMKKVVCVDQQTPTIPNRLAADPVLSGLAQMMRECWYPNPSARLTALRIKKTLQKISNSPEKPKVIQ
compound,measurement,setting,value
C=CC(=O)Nc1ccccc1Nc1nc(Nc2ccc(N3CCN(C)CC3)cc2)ncc1C(=O)Nc1c(C)cccc1Cl,Activity,[1],100%
same,Activity,[2],99%
same,Activity,[3],100%
same,Activity,[4],100%
same,Activity,[5],92%
same,Activity,[6],95%
same,Activity,[7],89%
same,Activity,[8],100%
same,Activity,[9],100%
same,Activity,[10],100%
same,Activity,[11],92%
same,Activity,[12],98%
same,Activity,[13],100%
same,Activity,[14],100%
same,Activity,[15],100%
same,Activity,[16],100%
same,Activity,[17],100%
same,Activity,[18],1%
same,Activity,[19],100%
same,Activity,[20],100%
